Measured values as given in ChEMBL document CHEMBL1121790, “Proposed dopaminergic pharmacophore of lergotrile, pergolide, and related ergot alkaloid derivatives” (1981).
Active and inactive are the calls of the source. No cut-off for these calls is given here.

Assays:
[1] = test system: Felis catus; assay: Compound was tested for percentage increase in mean arterial blood pressure at 100 mg/kg in anaesthetized cat; assay type: functional, Artery
How it was run: (§1)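 Pentobarbital sodium (30 mg/kg, intrathorax) anaesthetised cats; arterial pressure from right femoral artery via pressure transducer. Compound given iv, doses spaced 0.48 log units. Change in mean arterial pressure (increase, i.e. transient primary pressor phase, and decrease) and in resting heart rate expressed as % of resting control; resting pressure (mmHg) and heart rate (beats/min) also recorded.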

[2] = test system: Felis catus; assay: Compound was tested for percentage decrease in mean arterial blood pressure at 100 mg/kg in anaesthetized cat (resting mean arterial pressure (mmHg)); assay type: functional, Artery; how it was run: as §1
[3] = test system: Felis catus; assay: Compound was tested for neuronal inhibition of postganglionic cardio accelerator nerve stimulation in anaesthetized cat at 2 Hz frequency at 300 mg/kg; assay type: functional; conditions: Heart
How it was run: (§2)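 Cats anaesthetised with pentobarbital sodium (30 mg/kg, intrathorax); arterial pressure recorded from right femoral artery. Postganglionic cardioaccelerator nerve stimulated at 2 Hz, 5 ms pulses, supramaximal voltage, 20-30 s trains. After stable controls, compound given iv in doses spaced 0.48 log units; inhibition of stimulation-induced tachycardia measured. Haloperidol 100 μg iv at end, inhibition redetermined. ID50 by probit analysis.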

[4] = test system: Felis catus; assay: Compound was tested for percentage decrease in heart rate at 300 mg/kg in anaesthetized cat; assay type: functional; how it was run: as §1
[5] = test system: Felis catus; assay: Compound was tested for neuronal inhibition of postganglionic cardio accelerator nerve stimulation in anaesthetized cat at 2 Hz frequency at 100 mg/kg; assay type: functional; conditions: Heart; how it was run: as §2
[6] = test system: Felis catus; assay: Compound was tested for percentage increase in mean arterial blood pressure at 30 mg/kg in anaesthetized cat; assay type: functional, Artery; how it was run: as §1
[7] = test system: Felis catus; assay: Compound was tested for percentage decrease in heart rate at […] in anaesthetized cat (resting heart rate (beats/min)); assay type: functional; how it was run: as §1
[8] = test system: Felis catus; assay: Compound was tested for percentage decrease in mean arterial blood pressure at 30 mg/kg in anaesthetized cat; assay type: functional, Artery; how it was run: as §1
[9] = test system: Felis catus; assay: Compound was tested for inhibitory effect reversed by haloperidol (100 ug/kg) at […] in anaesthetized cat; Yes; assay type: functional, organism-based; how it was run: as §2
[10] = test system: Felis catus; assay: Sympathetic neuronal inhibiting activity in anaesthetized cat 30 at mg/kg; 0.12-0.33; assay type: functional; conditions: Sympathetic neuron, read-out: ID50 (the source's name); how it was run: as §2
[11] = test system: Felis catus; assay: Potency relative to apomorphine at […] in anaesthetized cat; 0.07-0.33; assay type: functional
[12] = test system: Felis catus; assay: Compound was tested for percentage decrease in heart rate at 30 mg/kg in anaesthetized cat; assay type: functional; how it was run: as §1
[13] = test system: Felis catus; assay: Compound was tested for percentage increase in mean arterial blood pressure at 300 mg/kg in anaesthetized cat; assay type: functional, Artery; how it was run: as §1
[14] = test system: Felis catus; assay: Compound was tested for neuronal inhibition of postganglionic cardio accelerator nerve stimulation in anaesthetized cat at 2 Hz frequency at 30 mg/kg; assay type: functional; conditions: Heart; how it was run: as §2
[15] = test system: Felis catus; assay: Compound was tested for percentage decrease in mean arterial blood pressure at 300 mg/kg in anaesthetized cat; assay type: functional, Artery; how it was run: as §1
[16] = test system: Felis catus; assay: Compound was tested for percentage decrease in heart rate at 100 mg/kg in anaesthetized cat; assay type: functional; how it was run: as §1
[17] = test system: Felis catus; assay: Sympathetic neuronal inhibiting activity in anaesthetized cat at 30 mg/kg; assay type: functional; conditions: Sympathetic neuron, read-out: ID50 (the source's name); how it was run: as §2
[18] = test system: Felis catus; assay: Potency relative to apomorphine at 30 mg/kg in anaesthetized cat; assay type: functional
[19] = test system: Felis catus; assay: Compound was tested for percentage decrease in mean arterial blood pressure at 100 mg/kg in anaesthetized cat; assay type: functional, Artery; how it was run: as §1
[20] = test system: Felis catus; assay: Compound was tested for neuronal inhibition of postganglionic cardio accelerator nerve stimulation in anaesthetized cat at 2 Hz frequency at 10 mg/kg; assay type: functional; conditions: Heart; how it was run: as §2
[21] = test system: Felis catus; assay: Compound was tested for percentage decrease in heart rate at 10 mg/kg in anaesthetized cat; assay type: functional; how it was run: as §1
[22] = test system: Felis catus; assay: Compound was tested for percentage increase in mean arterial blood pressure at 10 mg/kg in anaesthetized cat; assay type: functional, Artery; how it was run: as §1
[23] = test system: Felis catus; assay: Compound was tested for neuronal inhibition of postganglionic cardio accelerator nerve stimulation in anaesthetized cat at 2 Hz frequency at 3 mg/kg; assay type: functional; conditions: Heart; how it was run: as §2
[24] = test system: Felis catus; assay: Sympathetic neuronal inhibiting activity in anaesthetized cat 3 at mg/kg; assay type: functional; conditions: Sympathetic neuron, read-out: ID50 (the source's name); how it was run: as §2
[25] = test system: Felis catus; assay: Compound was tested for percentage decrease in mean arterial blood pressure at 10 mg/kg in anaesthetized cat (resting mean arterial pressure (mmHg)); assay type: functional, Artery; how it was run: as §1
[26] = test system: Felis catus; assay: Compound was tested for percentage increase in mean arterial blood pressure at 3 mg/kg in anaesthetized cat; assay type: functional, Artery; how it was run: as §1
[27] = test system: Felis catus; assay: Potency relative to apomorphine at 3 mg/kg in anaesthetized cat; assay type: functional
[28] = test system: Felis catus; assay: Compound was tested for inhibitory effect reversed by haloperidol (100 ug/kg) at 3 mg/kg in anaesthetized cat; yes; assay type: functional, organism-based; set-up: dose 3 mg/kg
How it was run: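 Pentobarbital sodium (30 mg/kg) anaesthetised cats; arterial pressure recorded from the right femoral artery. Postganglionic cardioaccelerator nerve stimulated at 2 Hz with 5 ms pulses at supramaximal voltage, in 20-30 s trains. After stable controls, compound was given iv in doses spaced at 0.48 log intervals. Haloperidol (100 μg/kg iv) was then given and inhibition of nerve-evoked tachycardia redetermined.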

[29] = test system: Felis catus; assay: Compound was tested for percentage decrease in mean arterial blood pressure at 3 mg/kg in anaesthetized cat; assay type: functional, Artery; how it was run: as §1
[30] = test system: Felis catus; assay: Compound was tested for percentage decrease in heart rate at 3 mg/kg in anaesthetized cat; assay type: functional; how it was run: as §1

SMILES	inhibition in vivo at 300 mg/kg [3]	Decrease [4]	inhibition in vivo at 100 mg/kg [5]	Increase [6]	Decrease [8]	Inhibitory effect [9]	Decrease [12]	inhibition in vivo at 30 mg/kg [14]	Decrease [15]	other results
CNCCc1cccc2[nH]ccc12	77%	10%	60%	6%	11%	Yes	7%	29%	10%	Increase [1]: 16%; Decrease [2]: 18%; Decrease [7]: 12%; ED50 [10]: 0.22 µmol/kg; Ratio [11]: 0.14; Increase [13]: 41%
CN1C[C@H](CC#N)C[C@@H]2c3cccc4[nH]c(Cl)c(c34)C[C@H]21 [LERGOTRILE]	69%	12%	57%		22%	Yes	11%	21%	38%	Decrease [16]: 10%; ED50 [17]: 0.27 µmol/kg; Ratio [18]: 0.08; Decrease [19]: 34%
CCCN1C[C@H](CSC)C[C@@H]2c3cccc4[nH]cc(c34)C[C@H]21 [PERGOLIDE]				52%	6%		80%	80%		inhibition in vivo at 10 mg/kg [20]: 59%; Decrease [21]: 59%; Increase [22]: 15%; inhibition in vivo at 3 mg/kg [23]: 23%; ED50 [24]: 0.02 µmol/kg; Decrease [25]: 8%; Increase [26]: 5%; Ratio [27]: 1.13; Inhibitory effect [28]: Active; Decrease [29]: 5%; Decrease [30]: 23%
